≈ marks a conversion by molar mass, not a printed value.
What was measured:
Type in all cases: functional
Streptococcus pneumoniae [1] = assay: Antibacterial activity against erythromycin-resistant Streptococcus pneumoniae 12-6 by broth microdilution method
Streptococcus pneumoniae [2] = assay: Antibacterial activity against erythromycin-resistant Streptococcus pneumoniae 12-5 by broth microdilution method
Streptococcus pneumoniae [3] = assay: Antibacterial activity against erythromycin-sensitive Streptococcus pneumoniae 12-14 by broth microdilution method
Method in brief: (§1)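 Strains obtained from the Institute of Medicinal Biotechnology, Academy of Medical Sciences & Peking Union Medical College. MIC determined in vitro by broth microdilution following NCCLS recommendations.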

Streptococcus pneumoniae [4] = assay: Antibacterial activity against erythromycin-sensitive Streptococcus pneumoniae 12-10 by broth microdilution method; method in brief: as §1
Streptococcus pneumoniae [5] = assay: Antibacterial activity against erythromycin-sensitive Streptococcus pneumoniae 12-8 by broth microdilution method; method in brief: as §1
Streptococcus pneumoniae [6] = assay: Antibacterial activity against erythromycin-sensitive Streptococcus pneumoniae 12-4 by broth microdilution method
Streptococcus pneumoniae [7] = assay: Antibacterial activity against erythromycin-sensitive Streptococcus pneumoniae 12-1 by broth microdilution method; method in brief: as §1
Streptococcus pyogenes [8] = assay: Antibacterial activity against erythromycin-resistant Streptococcus pyogenes 11-2 by broth microdilution method
Streptococcus pyogenes [9] = assay: Antibacterial activity against erythromycin-sensitive Streptococcus pyogenes ATCC 19625 by broth microdilution method; method in brief: as §1
[10] = system: Staphylococcus epidermidis; assay: Antibacterial activity against methicillin-resistant Staphylococcus epidermidis 12-11 by broth microdilution method
[11] = system: Staphylococcus epidermidis; assay: Antibacterial activity against methicillin-resistant Staphylococcus epidermidis 12-4 by broth microdilution method
[12] = system: Staphylococcus epidermidis; assay: Antibacterial activity against methicillin-sensitive Staphylococcus epidermidis 12-5 by broth microdilution method; method in brief: as §1
[13] = system: Staphylococcus epidermidis; assay: Antibacterial activity against methicillin-sensitive Staphylococcus epidermidis 11-20 by broth microdilution method; method in brief: as §1
[14] = system: Staphylococcus epidermidis; assay: Antibacterial activity against methicillin-sensitive Staphylococcus epidermidis ATCC 12228 by broth microdilution method; method in brief: as §1
Staphylococcus aureus [15] = assay: Antibacterial activity against methicillin-resistant Staphylococcus aureus 12-31 by broth microdilution method
Staphylococcus aureus [16] = assay: Antibacterial activity against methicillin-sensitive Staphylococcus aureus 12-32 by broth microdilution method; method in brief: as §1
Staphylococcus aureus [17] = assay: Antibacterial activity against methicillin-sensitive Staphylococcus aureus ATCC 29213 by broth microdilution method; method in brief: as §1

| SMILES | MIC (Streptococcus pneumoniae [1]) [µg/mL] | MIC (Streptococcus pneumoniae [2]) [µg/mL] | MIC (Streptococcus pneumoniae [3]) [µg/mL] | MIC (Streptococcus pneumoniae [4]) [µg/mL] | MIC (Streptococcus pneumoniae [5]) [µg/mL] | MIC (Streptococcus pneumoniae [6]) [µg/mL] | MIC (Streptococcus pneumoniae [7]) [µg/mL] | MIC (Streptococcus pyogenes [8]) [µg/mL] | MIC (Streptococcus pyogenes [9]) [µg/mL] | MIC [10] [µg/mL] | MIC [11] [µg/mL] | MIC [12] [µg/mL] | MIC [13] [µg/mL] | MIC [14] [µg/mL] | MIC (Staphylococcus aureus [15]) [µg/mL] | MIC (Staphylococcus aureus [16]) [µg/mL] | MIC (Staphylococcus aureus [17]) [µg/mL] |
| --- | --- | --- | --- | --- | --- | --- | --- | --- | --- | --- | --- | --- | --- | --- | --- | --- | --- |
| CC[C@H]1OC(=O)[C@H](C)[C@@H](O[C@H]2C[C@@](C)(OC)[C@@H](O[C@@H]3O[C@H](C)[C@@H](OCc4ccccc4)[C@H](N(C)C)[C@H]3OC(=O)c3ccccc3)[C@H](C)O2)[C@H](C)[C@@H](O[C@@H]2O[C@H](C)C[C@H](N(C)C)[C@H]2O)[C@@](C)(OC)C[C@@H](C)C(=O)[C@H](C)[C@H]2OC(=O)O[C@@]21C | > 32 | > 32 | > 32 | > 32 | 16 (≈ 14 µM) | > 32 | > 32 | > 32 | > 32 | > 32 | > 32 | > 32 | > 32 | > 32 | > 32 | > 32 | > 32 |
| CC[C@H]1OC(=O)[C@H](C)[C@@H](O[C@H]2C[C@@](C)(OC)[C@@H](O[C@@H]3O[C@H](C)[C@@H](OCc4ccccc4)[C@H](N(C)C)[C@H]3OC(=O)c3ccccc3)[C@H](C)O2)[C@H](C)[C@@H](O[C@@H]2O[C@H](C)C[C@H](N(C)C)[C@H]2O)[C@@](C)(OC)C[C@@H](C)C(=O)[C@H](C)[C@@H](O)[C@]1(C)O | 32 (≈ 28.7 µM) | 32 (≈ 28.7 µM) | 32 (≈ 28.7 µM) | 16 (≈ 14.3 µM) | 2 (≈ 1.79 µM) | 32 (≈ 28.7 µM) | > 32 | > 32 | > 32 | > 32 | > 32 | > 32 | > 32 | > 32 | > 32 | > 32 | > 32 |
| CC[C@H]1OC(=O)[C@H](C)[C@@H](O[C@H]2C[C@@](C)(OC)[C@@H](O[C@@H]3O[C@H](C)[C@@H](OCc4ccccc4)[C@H](N(C)C)[C@H]3O)[C@H](C)O2)[C@H](C)[C@@H](O[C@@H]2O[C@H](C)C[C@H](N(C)C)[C@H]2O)[C@@](C)(OC)C[C@@H](C)C(=O)[C@H](C)[C@@H](O)[C@]1(C)O | 32 (≈ 31.6 µM) | 32 (≈ 31.6 µM) | 32 (≈ 31.6 µM) | 32 (≈ 31.6 µM) | 32 (≈ 31.6 µM) | 32 (≈ 31.6 µM) | 32 (≈ 31.6 µM) | > 32 | 32 (≈ 31.6 µM) | > 32 | > 32 | > 32 | > 32 | > 32 | > 32 | > 32 | > 32 |
| CC[C@H]1OC(=O)[C@H](C)[C@@H](O[C@H]2C[C@@](C)(OC)[C@@H](O[C@@H]3O[C@H](C)[C@@H](O)[C@H](N(C)C)[C@H]3OC(=O)c3ccccc3)[C@H](C)O2)[C@H](C)[C@@H](O[C@@H]2O[C@H](C)C[C@H](N(C)C)[C@H]2O)[C@@](C)(OC)C[C@@H](C)C(=O)[C@H](C)[C@@H](O)[C@]1(C)O | > 32 | 32 (≈ 31.2 µM) | 16 (≈ 15.6 µM) | 16 (≈ 15.6 µM) | 4 (≈ 3.9 µM) | 32 (≈ 31.2 µM) | > 32 | > 32 | 8 (≈ 7.8 µM) | 16 (≈ 15.6 µM) | 16 (≈ 15.6 µM) | 32 (≈ 31.2 µM) | 32 (≈ 31.2 µM) | > 32 | > 32 | > 32 | 16 (≈ 15.6 µM) |
| CC[C@H]1OC(=O)[C@H](C)[C@@H](O[C@H]2C[C@@](C)(OC)[C@@H](O[C@@H]3O[C@H](C)[C@@H](O)[C@H](N(C)C)[C@H]3O)[C@H](C)O2)[C@H](C)[C@@H](O[C@@H]2O[C@H](C)C[C@H](N(C)C)[C@H]2O)[C@@](C)(OC)C[C@@H](C)C(=O)[C@H](C)[C@@H](O)[C@]1(C)O | 32 (≈ 34.7 µM) | 16 (≈ 17.4 µM) | 4 (≈ 4.34 µM) | 2 (≈ 2.17 µM) | 2 (≈ 2.17 µM) | 16 (≈ 17.4 µM) | 2 (≈ 2.17 µM) | > 32 | 2 (≈ 2.17 µM) | 2 (≈ 2.17 µM) | 4 (≈ 4.34 µM) | 16 (≈ 17.4 µM) | 8 (≈ 8.68 µM) | 16 (≈ 17.4 µM) | > 32 | 16 (≈ 17.4 µM) | 4 (≈ 4.34 µM) |
